Results from ChEMBL document CHEMBL4020839, “Class I HDAC Inhibitors Display Different Antitumor Mechanism in Leukemia and Prostatic Cancer Cells Depending on Their p53 Status” (J Med Chem, 2018).
The source made the active and inactive calls. The calls are words filed in the database; no cut-off is given here.

Columns and labels:
[1] = tested on: MV4-11; experiment: Antiproliferative activity against human MV4-11 cells assessed as cell death at 2 to 10 uM after 24 to 48 hrs by CellTiter-Blue assay; type: functional, cell-based
How it was run: (§1)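 MV4-11 and PC-3 cells treated with 10 or 2 μM (or 0 μM) and sampled at 24 and 48 h. Viable cells measured by CellTiter-Blue resorufin fluorescence, read as in the EC50 assay, which is proportional to viable cell number. Representative of n = 2 experiments.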

[2] = tested on: MV4-11; experiment: Induction of apoptosis in human MV4-11 cells assessed as increase in cleaved caspase-3 level at 1 to 2 uM after 24 hrs by Western blot method; type: functional, cell-based
How it was run: (§2)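 MV4-11 (1,500,000/well) or PC-3 (300,000/well) grown 12 h, then treated 24 h at 1 and 2 μM, with 5 μM SAHA as reference. RIPA lysis, sonication and centrifugation, BCA normalization. NuPAGE 4–12% Bis-Tris gel in MES, transfer, primary antibodies 1/1000 overnight at 4 °C. Actin as loading control.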

[3] = tested on: PC-3; experiment: Downregulation of HDAC6 protein expression in human PC3 cells at 1 to 2 uM after 24 hrs by Western blot method; type: functional, cell-based; how it was run: as §2
[4] = tested on: MV4-11; experiment: Antiproliferative activity against human MV4-11 cells assessed as cell death at 10 uM after 48 hrs by CellTiter-Blue assay; type: functional, cell-based; how it was run: as §1
[5] = target: T1, Histone deacetylase 2 (Homo sapiens, UniProt Q92769); experiment: Inhibition of full length recombinant human C-terminal FLAG/His-tagged HDAC2 expressed in baculovirus expression system using Boc-Lys(acetyl)-AMC as substrate preincubated for 1 hr followed by substrate addition measured after 2 hrs by fluorescence assay
How it was run: (§3)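 Recombinant HDAC incubated with serial compound dilutions at 30 °C for 1 h. Reaction run 2 h at 30 °C, stopped with developer containing trypsin and TSA. Fluorescence read after 30 min at 360/460 nm. Inhibition relative to control wells; IC50 from variable-slope fit.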

[6] = tested on: MV4-11; experiment: Downregulation of HDAC1 protein expression in human MV4-11 cells at 1 to 2 uM after 24 hrs by Western blot method; type: functional, cell-based; how it was run: as §2
[7] = target: T2, Histone deacetylase 8 (Homo sapiens, UniProt Q9BY41); experiment: Inhibition of full length recombinant human C-terminal His-tagged HDAC8 expressed in baculovirus expression system using Boc-Lys(trifluoroacetyl)-AMC as substrate preincubated for 1 hr followed by substrate addition measured after 2 hrs by fluorescence assay; how it was run: as §3
T2 sequence (Q9BY41 whole entry): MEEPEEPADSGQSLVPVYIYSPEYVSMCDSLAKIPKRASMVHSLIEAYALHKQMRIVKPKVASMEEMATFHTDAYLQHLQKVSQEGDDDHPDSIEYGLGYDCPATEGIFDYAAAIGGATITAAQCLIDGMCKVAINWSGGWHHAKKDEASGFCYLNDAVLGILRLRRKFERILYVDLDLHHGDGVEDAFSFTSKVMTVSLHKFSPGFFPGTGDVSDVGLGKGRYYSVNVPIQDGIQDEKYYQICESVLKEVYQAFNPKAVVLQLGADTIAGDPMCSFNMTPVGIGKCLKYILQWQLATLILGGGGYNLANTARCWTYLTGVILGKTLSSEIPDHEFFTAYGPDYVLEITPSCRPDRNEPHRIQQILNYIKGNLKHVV

[8] = target: T1, Histone deacetylase 2; settings: 0.25 to 2 uM
[9] = tested on: PC-3; experiment: Induction of apoptosis in human PC3 cells assessed as increase in cleaved caspase-3 level at 1 to 2 uM after 24 hrs by Western blot method; type: functional, cell-based; how it was run: as §2
[10] = target: Histone deacetylase 1 (Homo sapiens, UniProt Q13547); experiment: Inhibition of full length recombinant human C-terminal FLAG/His-tagged HDAC1 expressed in baculovirus expression system using Boc-Lys(acetyl)-AMC as substrate preincubated for 1 hr followed by substrate addition measured after 2 hrs by fluorescence assay; how it was run: as §3
[11] = tested on: PC-3; experiment: Antiproliferative activity against human PC3 cells assessed as cell viability at 10 uM after 48 hrs by CellTiter-Blue assay relative to control; type: functional; settings: PC-3, 48 h, read-out: Activity; how it was run: as §1
[12] = tested on: PC-3; experiment: Induction of apoptosis in human PC3 cells assessed as increase in cleaved PARP level at 1 to 2 uM after 24 hrs by Western blot method; type: functional, cell-based; how it was run: as §2
[13] = tested on: MV4-11; experiment: Induction of p53 degradation in human MV4-11 cells up to 500 nM after 6 hrs in presence of proteasome inhibitor bortezomib by Western blot analysis; type: functional, cell-based
[14] = target: T3, Protein deacetylase HDAC6 (Homo sapiens) (UniProt Q9UBN7); experiment: Inhibition of HDAC6 in human PC3 cells assessed as increase in acetylated tubulin level at 1 to 2 uM after 24 hrs by Western blot method; type: cell-based; how it was run: as §2
T3 sequence (whole entry): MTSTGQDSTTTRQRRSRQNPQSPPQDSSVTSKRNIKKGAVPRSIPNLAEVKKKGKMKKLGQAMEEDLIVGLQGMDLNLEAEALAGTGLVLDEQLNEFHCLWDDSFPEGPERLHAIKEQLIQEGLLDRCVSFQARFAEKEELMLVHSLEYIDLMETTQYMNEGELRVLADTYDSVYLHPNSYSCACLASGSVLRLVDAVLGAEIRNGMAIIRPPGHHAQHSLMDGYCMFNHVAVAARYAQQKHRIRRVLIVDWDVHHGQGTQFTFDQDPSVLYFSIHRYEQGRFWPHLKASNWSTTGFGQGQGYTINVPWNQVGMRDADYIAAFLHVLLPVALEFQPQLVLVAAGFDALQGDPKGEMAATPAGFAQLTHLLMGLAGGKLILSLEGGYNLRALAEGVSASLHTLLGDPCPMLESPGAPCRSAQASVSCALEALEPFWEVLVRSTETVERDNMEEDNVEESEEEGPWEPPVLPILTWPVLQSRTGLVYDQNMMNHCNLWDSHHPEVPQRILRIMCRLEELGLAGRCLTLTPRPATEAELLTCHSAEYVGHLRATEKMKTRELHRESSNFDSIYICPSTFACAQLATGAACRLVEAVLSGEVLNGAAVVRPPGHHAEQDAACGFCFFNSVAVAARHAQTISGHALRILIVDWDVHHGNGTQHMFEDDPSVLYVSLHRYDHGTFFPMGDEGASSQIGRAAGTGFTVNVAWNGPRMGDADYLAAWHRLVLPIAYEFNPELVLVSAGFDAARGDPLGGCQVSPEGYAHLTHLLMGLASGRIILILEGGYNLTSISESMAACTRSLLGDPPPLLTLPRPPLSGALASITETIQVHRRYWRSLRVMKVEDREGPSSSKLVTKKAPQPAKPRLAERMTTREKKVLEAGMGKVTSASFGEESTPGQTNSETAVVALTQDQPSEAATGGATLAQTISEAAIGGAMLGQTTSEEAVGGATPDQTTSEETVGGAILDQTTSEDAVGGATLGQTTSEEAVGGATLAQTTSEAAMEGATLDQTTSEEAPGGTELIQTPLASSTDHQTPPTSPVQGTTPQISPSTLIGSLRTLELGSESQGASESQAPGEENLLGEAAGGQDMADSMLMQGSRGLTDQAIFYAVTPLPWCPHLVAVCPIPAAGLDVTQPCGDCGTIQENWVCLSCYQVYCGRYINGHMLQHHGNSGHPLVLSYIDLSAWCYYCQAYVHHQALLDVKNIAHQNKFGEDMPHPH

T1 sequence (Q92769 whole entry): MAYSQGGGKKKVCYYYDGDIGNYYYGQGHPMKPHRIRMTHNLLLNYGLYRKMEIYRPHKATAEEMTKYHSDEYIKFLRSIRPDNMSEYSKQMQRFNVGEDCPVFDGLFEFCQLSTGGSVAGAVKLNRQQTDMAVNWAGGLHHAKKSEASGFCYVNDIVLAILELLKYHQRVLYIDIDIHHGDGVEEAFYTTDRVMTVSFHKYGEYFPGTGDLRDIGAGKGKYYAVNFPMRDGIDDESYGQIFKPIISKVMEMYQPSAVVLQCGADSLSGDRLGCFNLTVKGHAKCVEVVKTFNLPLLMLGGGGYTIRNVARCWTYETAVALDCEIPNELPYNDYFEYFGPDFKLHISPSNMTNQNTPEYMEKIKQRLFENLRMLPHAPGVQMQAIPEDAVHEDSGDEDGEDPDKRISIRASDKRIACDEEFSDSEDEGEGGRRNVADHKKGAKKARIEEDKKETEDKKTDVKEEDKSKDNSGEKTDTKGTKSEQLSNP
Histone deacetylase 1, sequence (Q13547 whole entry): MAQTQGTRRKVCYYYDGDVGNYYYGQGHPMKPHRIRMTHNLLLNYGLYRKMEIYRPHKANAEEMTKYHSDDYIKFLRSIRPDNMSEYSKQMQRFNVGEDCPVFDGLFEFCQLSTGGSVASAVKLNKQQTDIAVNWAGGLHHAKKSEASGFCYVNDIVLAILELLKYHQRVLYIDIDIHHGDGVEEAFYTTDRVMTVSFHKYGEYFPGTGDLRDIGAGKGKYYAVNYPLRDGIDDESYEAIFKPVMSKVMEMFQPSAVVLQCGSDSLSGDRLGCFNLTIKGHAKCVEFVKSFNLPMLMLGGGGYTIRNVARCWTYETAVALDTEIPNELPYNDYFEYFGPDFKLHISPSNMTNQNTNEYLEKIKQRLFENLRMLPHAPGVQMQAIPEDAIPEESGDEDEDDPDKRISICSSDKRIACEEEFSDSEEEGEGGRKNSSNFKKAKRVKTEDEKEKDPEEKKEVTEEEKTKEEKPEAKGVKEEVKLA

CCCNNC(=O)c1ccc(NC(=O)[C@H](Cc2c[nH]c3ccccc23)NC(=O)c2ccc(OC)cc2)cc1 was tested, and the Activity [1] was “Active”, the Activity [2] was “Active” and the Activity [3] was “inactive”. For the same compound, the Activity [4] was “Active”, the IC50 [5] was 0.028 µM and the Activity [6] was “inactive”. The IC50 [7] was 0.626 µM, the inhibition [8] was “Active” and the Activity [9] was “inactive”. For the same compound, the IC50 [10] was 0.00954 µM, the viability at 10 µM [11] was 20% and the Activity [12] was “inactive”. The Activity [13] was “inactive” and the inhibition [14] was “inactive”.
